A selection: hits, their analogues and other compounds. The true share with any hit is near 2.5%.
DNMT1 block = blocks human DNA methyltransferase DNMT1 | inhibition (reported as % activation of signal), % at 10 µM | AID 588458 | P26358 | DNMT1 molecular beacon, Hinp1I cleavage, fluorescence | 0.83% of 360,000 active; in the data active = inhibition above about 50%
Pemphigus Ab inh = inhibitors of pemphigus antibody binding to human desmoglein-3 | P32926 | DSG3-coupled beads, scFv-anti-DSG3-GFP binding, flow cytometry; hits give low values | binding (percent of control), % at 10 µM | 0.48% of 310,000 active;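 active = binding more than 3 SD below its plate's average and above zero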;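 also: hits lower antibody fragment binding to DSG3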
MBD2 DNA inh = MBD2-methylated oligo binding inhibition; inhibition, % at 4.4 µM; 0.31% of 370,000 active; AID 686964; TR-FRET, MBD2 binding to methylated oligonucleotide; Q9UBB5; in the data active = inhibition above about 13%
UHRF1 MBD2 ctr = UHRF1 methyl-DNA binding inhibition; Q96T88; UHRF1 binding to methylated oligo, TR-FRET; inhibition, % at 4.4 µM; 0.75% of 370,000 active; AID 687016; in the data active = inhibition above about 21%;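 also: UHRF1 SRA domain binding a hemimethylated CpG hairpin DNA probe; 0% = median of test compound wells and 100% = reference inhibitor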
Target sequence (Q96T88 whole entry, looked up, the tested form may be a part): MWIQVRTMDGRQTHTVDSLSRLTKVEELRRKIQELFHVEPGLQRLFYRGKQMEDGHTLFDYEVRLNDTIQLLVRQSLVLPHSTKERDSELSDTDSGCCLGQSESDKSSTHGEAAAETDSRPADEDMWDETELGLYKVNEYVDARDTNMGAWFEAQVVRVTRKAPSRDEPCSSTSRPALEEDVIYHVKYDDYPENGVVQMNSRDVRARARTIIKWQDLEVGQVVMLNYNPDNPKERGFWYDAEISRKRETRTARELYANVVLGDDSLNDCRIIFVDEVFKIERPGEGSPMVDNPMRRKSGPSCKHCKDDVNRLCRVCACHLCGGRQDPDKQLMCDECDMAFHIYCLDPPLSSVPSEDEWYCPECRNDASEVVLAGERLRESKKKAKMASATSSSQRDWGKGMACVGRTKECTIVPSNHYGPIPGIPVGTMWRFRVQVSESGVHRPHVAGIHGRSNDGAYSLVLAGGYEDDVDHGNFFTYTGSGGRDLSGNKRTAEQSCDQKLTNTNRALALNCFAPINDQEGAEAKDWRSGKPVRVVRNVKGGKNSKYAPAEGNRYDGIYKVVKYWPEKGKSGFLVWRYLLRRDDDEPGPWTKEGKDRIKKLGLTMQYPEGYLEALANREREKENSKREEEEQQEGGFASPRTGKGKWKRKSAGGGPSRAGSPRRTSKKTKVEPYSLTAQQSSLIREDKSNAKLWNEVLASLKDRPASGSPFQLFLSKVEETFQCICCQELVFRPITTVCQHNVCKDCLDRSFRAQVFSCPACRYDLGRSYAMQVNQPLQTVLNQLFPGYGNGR
NS3 helicase inh = blocks Hepatitis C virus NS3 helicase unwinding | inhibition, % at 10.9 µM | NS3 helicase DNA unwinding, Cy5 molecular beacon fluorescence | 0.56% of 290,000 active | AID 1800;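 active = inhibition above the mean of all tested compounds plus 3 SD, set per campaign, cut at about 35% in these data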;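 also: 0% = DMSO wells and 100% = thioflavine S control wells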
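Compound dosing – single dose, 10.9 µM nominal final, DMSO 0.8% final · System – NS3 helicase fragment of HCV · Buffer or medium – MOPS pH 6.5, MgCl2, DTT, Tween20, BSA · Signal – Cy5 beacon fluorescence read at start and 1 h · Also added – annealed dual-labelled DNA beacon duplex, ATP-started · Schedule – 1 h at 25 °C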
SUMO1 PPI mod = SUMO1-SIM interaction modulation; P63165; SUMO1 binding to a labelled peptide, TR-FRET, 1 h; inhibition, % at 20 µM; 0.33% of 360,000 active; AID 602429; in the data active = inhibition above about 37%
* marks the source's active call; other numbers are inactive results; / = no result shown.

SMILES	DNMT1 block	Pemphigus Ab inh	MBD2 DNA inh	UHRF1 MBD2 ctr	NS3 helicase inh	SUMO1 PPI mod
O=C(Nc1ccccc1)NN(C(=O)CCl)c1ccccc1	8	107	-8	-1	8	70*
CN(C)c1ccc(C=c2c3cc([N+](=O)[O-])ccc3n3c2cc(-c2ccccc2)[n+]3C)cc1	36	40	3	15	/	59*
Cc1ccc(S(=O)(=O)N2CCN(C(=O)c3ccc(S(=O)(=O)N4CCCC4)cc3)CC2)cc1	-1	108	1	1	6	-1
O=C1C=C(Nc2ccccc2C(=O)O)c2ccccc2C1=O	55*	82	-9	-7	20	21
CCC(C(=O)OCc1csc(CC(=O)Nc2ccccc2C)n1)c1ccccc1 (stereo not given)	-9	106	-3	-4	/	3
COc1ccc2nc3c(nc2c1)CCCC3	-5	111	8	-1	11	-5
Cc1ccccc1C(=O)N1CCN(c2ccc(NC(=O)c3cccc(OC(C)C)c3)cc2)CC1	-6	102	-2	5	-4	-5
CCCCC#Cc1ccc2c(c1)COc1c3ccccc3nn1-2	0	99	-5	3	/	6
CCCCCCN1CCN(C2CN(Cc3cn(Cc4cc(C)cc(C)c4)nn3)S(=O)(=O)C2)CC1 (stereo not given)	/	/	4	23*	/	0
COc1cccc(/C=N/NC(=S)NCCc2ccccc2)c1OC	0	70*	4	-1	-17	4
N=C1/C(=C/c2ccc(-c3cccc(C(=O)O)c3)o2)C(=O)N=C2SC=C(c3ccccc3)N12	100*	56	7	5	21	46*
Cc1ccccc1P(=O)(c1ccccc1)c1ccccc1C	-1	104	-4	-2	/	44*
COc1ccc(NC(=O)Cc2ccc(C)cc2)c([N+](=O)[O-])c1	-2	/	2	2	-6	-22
COc1ccc(S(=O)(=O)N(C)C[C@H]2Oc3c(NC(=O)Nc4ccc(C(F)(F)F)cc4)cccc3C(=O)N([C@H](C)CO)C[C@@H]2C)cc1	-14	104	/	/	/	2
CCC(C)n1c(SC(C)C#N)nc2ccccc2c1=O (stereo not given)	1	93	-1	28*	-2	2
Cc1onc(-c2c(Cl)cccc2Cl)c1C(=O)OCC(=O)c1ccccc1	6	105	4	52*	-6	6
O=C(Cn1ncc2c1-c1ccccc1OC2)N1CCN(Cc2ccccc2)CC1	1	103	11	27*	4	-4
O=C(O)/C=C/C(=O)Nc1ccc2c(c1)NC(=O)CO2	-2	103	-5	-6	3	-1
Cc1cc(C)n2nc3nc(N4CCCCC4)nc(-c4ccco4)c3c2n1	54*	110	/	/	/	11
O=C(CCN1C(=O)/C(=C/c2ccccc2Cl)SC1=S)NC1C=CS(=O)(=O)C1 (stereo not given)	54*	90	1	-1	-4	1
CN1CCN(c2ccc(NC(=O)c3ccc(-c4ccccc4F)o3)cc2)CC1	-5	/	-3	37*	/	-37
CC1CCCCC1NC(=O)/C(C#N)=C/c1ccccc1F (stereo not given)	2	96	10	25*	0	1
O=C1CCCC(O)=C1C(C#Cc1ccccc1)C1=C(O)CCCC1=O	-6	104	/	/	5	-3
O=C(CC1Oc2ccccc2NC1=O)NC1CCCC1 (stereo not given)	5	109	-3	-1	15	6
CCN1/C(=C/c2ccc3cc(C)ccc3[n+]2CC)Sc2ccc3sccc3c21	21	12	/	/	/	104*
SMILES	DNMT1 block	Pemphigus Ab inh	MBD2 DNA inh	UHRF1 MBD2 ctr	NS3 helicase inh	SUMO1 PPI mod
CCOc1ccccc1/C=C/c1nc2ccccc2[nH]c1=O	81*	105	-8	-11	-8	-10
CN1[C@@H](Cc2ccccc2)COc2cc(F)ccc2S1(=O)=O	/	/	2	3	/	/
CC(=O)c1ccc(OCCCC(=O)OCC(=O)N2CCN(S(=O)(=O)c3ccc(C)cc3C)CC2)cc1	-2	96	-7	0	/	0
CN1C(=O)c2ccccc2OC1(C)Cc1ccccc1 (stereo not given)	0	112	10	18	1	-1
CCn1cc(/C=C(\NC(=O)c2ccc(OC)c(OC)c2)C(=O)N2CCOCC2)c2ccccc21	-2	97	0	-2	-2	0
CCCCOC(=O)CSc1nc(N)c(C#N)c(-c2ccc(OCC)cc2)c1C#N	-2	80*	4	0	-1	-5
O=C(CCc1nc2ccccc2c(=O)[nH]1)Nc1cc(Cl)ccc1N1CCCC1	1	103	3	32*	/	3
O=c1oc(CCCO)cc2ccc(C#Cc3ccsc3)cc12	-9	97	3	-2	/	22
CC1CCCCN1C(=O)CCn1c(=O)oc2ccccc21 (stereo not given)	0	104	-2	0	6	-10
NS(=O)(=O)c1cc2c(cc1Cl)NC(C1CC3C=CC1C3)NS2(=O)=O (stereo not given)	-1	107	-5	-1	/	6
CC(C)(C)NC(=O)C1c2ccccc2OCC(=O)N1C1CC1 (stereo not given)	/	/	-2	2	/	-1
CSCCC(NC(=O)C1CCC(C)CC1)C(=O)OCC(=O)c1ccc(Cl)cc1 (stereo not given)	6	3.8*	-1	3	5	-1
C/C(=N\Nc1ccc(S(N)(=O)=O)cc1[N+](=O)[O-])c1ccccc1O	10	72*	-6	0	2	-26
Cc1ccc(NC2CCCN(C(=O)c3cn4cc(Cl)ccc4n3)C2)cc1C (stereo not given)	2	127	2	-4	8	-7
N#C/C(=C\c1ccncc1)c1nc2ccccc2c(=O)[nH]1	1	105	-1	44*	7	7
CC1CCCC(C)N1C(=O)c1cc2ncc(CCCl)cn2n1 (stereo not given)	0	107	-3	51*	-2	0
CCCCCCCN1C(Nc2ccccc2)=NC[C@@H]1Cc1ccccc1	58*	106	1	0	-85	-5
Cc1noc(C)c1S(=O)(=O)Nc1ccc2c(c1)C(=O)N([C@H](C)CO)C[C@H](C)[C@@H](CN(C)C(=O)NC(C)C)O2	12	96	-1	1	/	13
CCOc1cc(C(=O)OCC(=O)c2c[nH]c3ccccc23)ccc1OCC(=O)N1CCOCC1	-8	/	-5	-1	-5	4
Fc1cccc(CSc2ncnc3c2oc2ccccc23)c1	2	107	4	2	8	-62

Screening results from PubChem.
